The structures appear in SMILES notation. Converted amounts (≈) assume the structure as drawn.

Experiment [1] relates to Streptococcus pneumoniae. Nature of the experiment: Antibacterial activity against erythromycin-susceptible Streptococcus pneumoniae ATCC 49619. The experiment is classed as functional. The method in brief:
(§1)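 MIC by broth microdilution following CLSI (formerly NCCLS) guidelines for S. pneumoniae.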

In experiment [2] the test system is Streptococcus pneumoniae. Nature of the experiment: Antibacterial activity against erythromycin-resistant Streptococcus pneumoniae 205. The class given is functional. A digest of the protocol: as §1

As to `CO[C@]1(C)C[C@H](O[C@H]2[C@H](C)[C@@H](O[C@@H]3O[C@H](C)C[C@H](N(C)C)[C@H]3O)[C@@](C)(O)C[C@@H](C)[C@H](O)[C@H](C)CN(C)CCOC(=O)[C@@H]2C)O[C@@H](C)[C@@H]1O`, the minimum inhibitory concentration (MIC) (commonly the lowest concentration that inhibits growth of the organism) in experiment [1] is 4 µg/mL (≈ 5.79 µM); in experiment [2] it was over 128 µg/mL.
Regarding `CO[C@]1(C)C[C@H](O[C@H]2[C@H](C)[C@@H](O[C@@H]3O[C@H](C)C[C@H](N(C)C)[C@H]3O)[C@@](C)(O)C[C@@H](C)[C@H](O)[C@H](C)CN(C)[C@@H](COCc3ccccc3)COC(=O)[C@@H]2C)O[C@@H](C)[C@@H]1O`, the figures for the MIC in experiment [1] and in experiment [2] were 2 µg/mL (≈ 2.47 µM) and 128 µg/mL (≈ 158 µM), respectively.
Taken in the same sequence, the figures for `CO[C@]1(C)C[C@H](O[C@H]2[C@H](C)[C@@H](O[C@@H]3O[C@H](C)C[C@H](N(C)C)[C@H]3O)[C@@](C)(O)C[C@@H](C)[C@H](O)[C@H](C)CN(C)C[C@@H](COCc3ccccc3)OC(=O)[C@@H]2C)O[C@@H](C)[C@@H]1O` were 1 µg/mL (≈ 1.23 µM) and 64 µg/mL (≈ 78.9 µM).
As to `CO[C@]1(C)C[C@H](O[C@H]2[C@H](C)[C@@H](O[C@@H]3O[C@H](C)C[C@H](N(C)C)[C@H]3O)[C@@](C)(O)C[C@@H](C)[C@H](O)[C@H](C)CN(C)C[C@H](COCc3ccccc3)OC(=O)[C@@H]2C)O[C@@H](C)[C@@H]1O`, the figures for the MIC in experiment [1] and in experiment [2] were 0.12 µg/mL (≈ 0.148 µM) and 32 µg/mL (≈ 39.5 µM), respectively.
Consider `CC[C@H]1OC(=O)[C@H](C)[C@@H](O[C@H]2C[C@@](C)(OC)[C@@H](O)[C@H](C)O2)[C@H](C)[C@@H](O[C@@H]2O[C@H](C)C[C@H](N(C)C)[C@H]2O)[C@](C)(OC)C[C@@H](C)C(=O)[C@H](C)[C@@H](O)[C@]1(C)O` [CLARITHROMYCIN], for which the MIC in experiment [1] is 0.03 µg/mL (≈ 0.0401 µM); in experiment [2], over 128 µg/mL.

Values taken from ChEMBL document CHEMBL1671842, “Synthesis and antibacterial activity of a novel class of 15-membered macrolide antibiotics, "11a-azalides"” (2011).
